Test results from ChEMBL document CHEMBL1152866, “Modulation of gene expression via disruption of NF-kappaB signaling by a bacterial small molecule” (Science, 2008).
Calls of active or inactive are those of the source.

Assays:
[1] = system: MEF; assay: Inhibition of LPS-induced c-jun mRNA expression in MEF after 90 mins by Northern blot analysis; assay type: functional, cell-based; conditions: Mus musculus
[2] = system: BMDM; assay: Inhibition of heat-killed Staphylococcus aureus-induced MCP-1 mRNA expression in mouse BMDM by Northern blot analysis; assay type: functional, cell-based
[3] = system: BMDM; assay: Inhibition of LPS-induced IL-12beta mRNA expression in mouse BMDM up to 3 hrs by Northern blot analysis; assay type: functional, cell-based
[4] = system: BMDM; assay: Inhibition of LPS-induced IRF-1 mRNA expression in mouse BMDM up to 3 hrs by Northern blot analysis; assay type: functional, cell-based
[5] = target: T1, Inhibitor of nuclear factor kappa-B kinase subunit alpha (Homo sapiens) (UniProt O15111); assay: Inhibition of IkappaBalpha phosphorylation in human WI38 cells assessed after 2 hrs by Western blot analysis; assay type: cell-based; conditions: WI-38
T1 sequence (whole entry): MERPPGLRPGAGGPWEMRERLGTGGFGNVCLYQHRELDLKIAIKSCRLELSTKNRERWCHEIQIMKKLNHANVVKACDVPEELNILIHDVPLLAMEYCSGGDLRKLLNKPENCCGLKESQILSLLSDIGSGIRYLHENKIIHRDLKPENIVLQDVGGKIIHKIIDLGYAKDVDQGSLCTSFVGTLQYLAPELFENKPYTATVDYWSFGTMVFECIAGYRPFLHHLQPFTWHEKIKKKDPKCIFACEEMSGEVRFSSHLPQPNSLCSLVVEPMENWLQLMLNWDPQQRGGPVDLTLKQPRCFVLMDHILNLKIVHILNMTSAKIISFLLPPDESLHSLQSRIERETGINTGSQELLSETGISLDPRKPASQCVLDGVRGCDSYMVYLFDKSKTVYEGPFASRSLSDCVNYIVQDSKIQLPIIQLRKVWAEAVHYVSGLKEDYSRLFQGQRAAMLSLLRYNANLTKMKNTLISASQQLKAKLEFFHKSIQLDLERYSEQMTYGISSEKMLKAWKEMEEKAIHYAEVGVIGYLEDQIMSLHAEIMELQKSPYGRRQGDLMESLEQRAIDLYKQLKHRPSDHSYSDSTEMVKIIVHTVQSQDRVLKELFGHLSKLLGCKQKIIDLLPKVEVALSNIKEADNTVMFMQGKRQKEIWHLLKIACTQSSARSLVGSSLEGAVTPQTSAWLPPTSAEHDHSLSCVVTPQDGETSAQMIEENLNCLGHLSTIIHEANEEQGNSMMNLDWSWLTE
Outline: (§1)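 WI38 lung fibroblasts and bronchial epithelial cells were stimulated for 2 hours. The same Western blot was probed for PARP cleavage, total IκBα and phosphorylated IκBα.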

[6] = system: BMDM; assay: Inhibition of LPS-induced IFNbeta mRNA expression in mouse BMDM up to 3 hrs by Northern blot analysis; assay type: functional, cell-based
[7] = target: T1, Inhibitor of nuclear factor kappa-B kinase subunit alpha (Homo sapiens); assay: Inhibition of IkappaBalpha in human bronchial epithelial cells assessed after 2 hrs by Western blot analysis; assay type: cell-based; conditions: Epithelial cell; outline: as §1
[8] = target: T2, Inhibitor of nuclear factor kappa-B kinase subunit alpha (Mus musculus) (UniProt Q60680); assay: Inhibition of TNF-induced IkappaBalpha phosphorylation in mouse MEF up to 120 mins by Western blot analysis
T2 sequence (whole entry): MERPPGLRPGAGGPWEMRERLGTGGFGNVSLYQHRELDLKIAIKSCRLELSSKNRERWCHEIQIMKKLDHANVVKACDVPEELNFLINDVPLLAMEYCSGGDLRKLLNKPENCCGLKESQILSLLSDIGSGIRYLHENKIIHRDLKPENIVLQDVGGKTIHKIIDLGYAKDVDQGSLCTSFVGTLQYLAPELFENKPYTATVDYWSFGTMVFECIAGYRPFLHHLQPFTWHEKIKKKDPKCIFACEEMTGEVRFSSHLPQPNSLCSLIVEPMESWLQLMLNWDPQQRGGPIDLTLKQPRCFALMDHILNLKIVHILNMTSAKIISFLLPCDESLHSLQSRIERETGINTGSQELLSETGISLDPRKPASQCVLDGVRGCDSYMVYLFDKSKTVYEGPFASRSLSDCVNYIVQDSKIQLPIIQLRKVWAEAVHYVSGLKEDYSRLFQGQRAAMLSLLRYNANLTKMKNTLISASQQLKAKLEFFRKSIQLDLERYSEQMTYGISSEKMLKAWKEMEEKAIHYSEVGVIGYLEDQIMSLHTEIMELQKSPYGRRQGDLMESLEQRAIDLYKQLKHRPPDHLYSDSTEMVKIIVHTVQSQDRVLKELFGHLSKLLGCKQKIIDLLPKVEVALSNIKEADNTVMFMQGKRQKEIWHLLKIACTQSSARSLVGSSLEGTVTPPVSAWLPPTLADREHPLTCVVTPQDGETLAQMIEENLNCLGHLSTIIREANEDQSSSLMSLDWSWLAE

[9] = system: Blood; assay: Inhibition of LPS-induced TNF production in human whole blood after 3 hrs; assay type: functional, tissue-based
[10] = system: BMDM; assay: Inhibition of heat-killed Staphylococcus aureus-induced IL1-beta mRNA expression in mouse BMDM by Northern blot analysis; assay type: functional
[11] = system: MEF; assay: Effect on TNF-induced MCP1 mRNA expression in MEF by Northern blot analysis; assay type: functional, cell-based; conditions: Mus musculus
[12] = system: Macrophage; assay: Inhibition of LPS-induced IkappaBalpha expression in C57BL/6 mouse alveolar macrophages measured up to 120 mins by Western blot analysis; assay type: functional, cell-based
[13] = system: MEF; assay: Effect on TNF-induced RANTES mRNA expression in MEF by Northern blot analysis; assay type: functional, cell-based; conditions: Mus musculus
[14] = system: BMDM; assay: Inhibition of heat-killed Staphylococcus aureus-induced IkappaBalpha mRNA expression in mouse BMDM by Northern blot analysis; assay type: functional
[15] = target: T2, Inhibitor of nuclear factor kappa-B kinase subunit alpha (Mus musculus); assay: Inhibition of LPS-induced IkappaBalpha phosphorylation in C57BL/6 mouse alveolar macrophages measured up to 120 mins by Western blot analysis
[16] = species on record: Mus musculus; assay: Inhibition of IKK activity in LPS-induced mouse BMDM assessed as reduction in phosphorylation of IkappaBalpha treated 2 hrs after LPS challenge measured up to 120 mins by immunoblot analysis
[17] = system: BMDM; assay: Inhibition of heat-killed Staphylococcus aureus-induced TNF mRNA expression in mouse BMDM by Northern blot analysis; assay type: functional, cell-based
[18] = system: BMDM; assay: Inhibition of LPS-induced IP-10 mRNA expression in mouse BMDM up to 3 hrs by Northern blot analysis; assay type: functional, cell-based
[19] = system: Macrophage; assay: Inhibition of LPS-induced IkappaBalpha mRNA expression in mouse alveolar macrophages after 90 mins by Northern blot analysis; assay type: functional, cell-based
[20] = system: BMDM; assay: Inhibition of heat-killed Staphylococcus aureus-induced c-jun mRNA expression in mouse BMDM by Northern blot analysis; assay type: functional, cell-based
[21] = system: BMDM; assay: Inhibition of LPS-induced IkappaBalpha mRNA expression in mouse BMDM up to 3 hrs by Northern blot analysis; assay type: functional, cell-based
[22] = system: BMDM; assay: Inhibition of LPS-induced c-jun mRNA expression in mouse BMDM up to 3 hrs by Northern blot analysis; assay type: functional, cell-based
[23] = system: WI-38; assay: Induction of apoptosis in TNF-stimulated human WI38 fibroblast assessed as PARP cleavage after 2 hrs by Western blot analysis; assay type: functional, cell-based; outline: as §1
[24] = species on record: Mus musculus; assay: Inhibition of LPS-induced IKK activity in mouse BMDM assessed as GST-IkappaBalpha phosphorylation after 5 mins by immunoprecipitation kinase assay
[25] = system: Epithelial cell; assay: Induction of apoptosis in TNF-stimulated human bronchial epithelial cells assessed as PARP cleavage after 2 hrs by Western blot analysis; assay type: functional, cell-based; outline: as §1

Measured: Activity

CCCCCCCCCC(=O)CC(=O)N[C@H]1CCOC1=O
active: [1] Dose-dependent effect | [2] | [3] Dose-dependent effect | [4] Dose-dependent effect | [5] | [6] Dose-dependent effect | [7] | [8] | [9] | [10] | [11] | [12] | [13] | [14] | [15] | [16] | [17] | [18] Dose-dependent effect | [19] Dose-dependent effect | [20] | [21] Dose-dependent effect | [22] Dose-dependent effect | [23] | [24] | [25]
